According to ChEMBL document CHEMBL3580567 (J Med Chem, 2015):
pEC50, pKi: −log10 of the molar value. Calls of active or inactive are those of the source. The rule behind the calls is not given here.

What was measured:
[1] = biological target: T1, Melatonin receptor type 1A (Homo sapiens, UniProt P48039); experiment: Displacement of 2-[125I]-iodomelatonin from human melatonin receptor-1 transfected in CHO cell membranes after 120 mins
[2] = biological target: 5-hydroxytryptamine receptor 2A (Homo sapiens) (UniProt P28223); experiment: Binding affinity to 5HT-2A receptor (unknown origin) at 10 uM
[3] = Permeability of the compound at 100 ug/ml after 240 mins by PAMPA; type: physicochemical; conditions: 4 h
Outline: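 For PAMPA-BBB, the filter was coated with porcine brain lipid in dodecane (20 mg/mL). Donor compound was 100 µg/mL in PBS:ethanol 70:30, pH 7.4, and the acceptor held PBS:ethanol 70:30. Plates were incubated 240 min at 25 °C. Acceptor concentration was read by UV-Vis at five wavelengths in four wells, over at least three runs. Eleven quality-control standards were included.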

[4] = biological target: T2, Melatonin receptor type 1B (Homo sapiens) (UniProt P49286); experiment: Agonist activity at human melatonin receptor-2 transfected in CHO cell membranes after 1 hr by GTPgammaS binding assay relative to melatonin; type: functional
T2 sequence (whole entry): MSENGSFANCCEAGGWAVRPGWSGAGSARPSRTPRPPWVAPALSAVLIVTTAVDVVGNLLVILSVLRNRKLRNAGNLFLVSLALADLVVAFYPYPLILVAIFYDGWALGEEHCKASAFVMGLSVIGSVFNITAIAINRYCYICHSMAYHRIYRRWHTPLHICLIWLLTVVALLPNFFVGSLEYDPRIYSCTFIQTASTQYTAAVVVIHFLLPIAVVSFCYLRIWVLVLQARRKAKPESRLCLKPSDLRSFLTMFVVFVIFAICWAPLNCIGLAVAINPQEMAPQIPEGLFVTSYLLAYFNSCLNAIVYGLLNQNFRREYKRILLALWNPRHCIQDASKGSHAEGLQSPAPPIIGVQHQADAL
Outline: (§1)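 CHO membranes (20 µg/mL) stably expressing human MT1 or MT2 in 20 mM HEPES pH 7.4, 100 mM NaCl, 3 µM GDP, 3 mM MgCl2, 20 µg/mL saponin. Incubated with 0.2 nM [35S]GTPγS for 1 h at rt, then filtered. Non-specific binding defined with 10 µM GTPγS. Seven concentrations in duplicate; EC50 and Emax fitted.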

[5] = biological target: Sodium-dependent serotonin transporter (Homo sapiens) (UniProt P31645); experiment: Binding affinity to SERT (unknown origin) at 10 uM
[6] = biological target: Cannabinoid receptor 2 (Homo sapiens) (UniProt P34972); experiment: Binding affinity to CB2 receptor (unknown origin) at 10 uM
[7] = biological target: T3, Melatonin receptor type 1B (Homo sapiens, UniProt P49286); experiment: Agonist activity at human melatonin receptor-2 transfected in CHO cell membranes after 1 hr by GTPgammaS binding assay; type: functional
T3 sequence (P49286 whole entry): T2 sequence (whole entry)

[8] = biological target: T1, Melatonin receptor type 1A; experiment: Agonist activity at human melatonin receptor-1 transfected in CHO cell membranes after 1 hr by GTPgammaS binding assay; type: functional
[9] = biological target: 5-hydroxytryptamine receptor 2B (Homo sapiens) (UniProt P41595); experiment: Binding affinity to 5HT-2B receptor (unknown origin) at 10 uM
[10] = (§2) Induction of primary neuronal stem cell maturation derived from subgranular zone of dentate gyrus of Wistar rat hippocampus assessed as upregulation of MAP-2 expression incubated for 7 days by DAPI staining-based fluorescence microscopic analysis; type: functional; conditions: Primary neuron
Outline: (§3)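 Neurospheres came from the SGZ of the dentate gyrus of adult male Wistar rats (8-12 weeks). They were grown in DMEM/F12 with 10 ng/mL EGF, 10 ng/mL FGF and B27. After 3 days, cultures were treated with compounds for 7 days. They were then plated on poly-L-lysine coverslips for 48 h with serum and without growth factors. Cells were immunostained for TuJ1 and MAP-2 with DAPI nuclei. Positive cells were counted by fluorescence microscopy in five NS per condition over three independent experiments. Untreated cultures gave basal values.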

[11] = biological target: T2, Melatonin receptor type 1B (Homo sapiens); experiment: Agonist activity at human recombinant melatonin receptor-2 expressed in CHO cells assessed as decrease of cAMP level after 10 mins by HTRF assay relative to melatonin; type: functional, cell-based
[12] = biological target: T4, Peroxisome proliferator-activated receptor gamma (Homo sapiens) (UniProt P37231); experiment: Binding affinity to PPARgamma (unknown origin) at 10 uM
T4 sequence (whole entry): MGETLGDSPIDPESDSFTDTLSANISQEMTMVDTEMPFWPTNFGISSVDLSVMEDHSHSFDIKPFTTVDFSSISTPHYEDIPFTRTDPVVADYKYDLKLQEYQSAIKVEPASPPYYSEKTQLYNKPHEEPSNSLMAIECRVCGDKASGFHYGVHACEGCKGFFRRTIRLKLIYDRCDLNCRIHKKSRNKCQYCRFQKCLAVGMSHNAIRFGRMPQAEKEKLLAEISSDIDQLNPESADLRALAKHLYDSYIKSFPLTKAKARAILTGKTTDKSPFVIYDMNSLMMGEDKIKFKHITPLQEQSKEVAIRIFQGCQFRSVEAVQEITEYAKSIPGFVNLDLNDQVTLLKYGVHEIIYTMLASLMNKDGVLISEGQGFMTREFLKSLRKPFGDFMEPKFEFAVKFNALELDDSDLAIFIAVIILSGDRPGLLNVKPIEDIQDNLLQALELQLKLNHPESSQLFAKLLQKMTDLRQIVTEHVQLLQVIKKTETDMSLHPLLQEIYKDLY

[13] = Induction of primary neuronal stem cell differentiation derived from subgranular zone of dentate gyrus of Wistar rat hippocampus assessed as upregulation of TuJ1 expression at 10 uM incubated for 7 days followed by 48 hrs incubation in presence of serum and absence of EGF by DAPI staining-based fluorescence microscopic analysis in presence of melatonin receptor antagonist luzindole; type: functional; conditions: Primary neuron; outline: as §3
[14] = as §2, with “expression at 10 uM” for “expression”, “analysis in presence of melatonin receptor antagonist luzindole” for “analysis”; type: functional, tissue-based; conditions: Primary neuron; outline: as §3
[15] = biological target: T5, 5-hydroxytryptamine receptor 2C (Homo sapiens) (UniProt P28335); experiment: Binding affinity to 5HT-2C receptor (unknown origin) at 10 uM
T5 sequence (whole entry): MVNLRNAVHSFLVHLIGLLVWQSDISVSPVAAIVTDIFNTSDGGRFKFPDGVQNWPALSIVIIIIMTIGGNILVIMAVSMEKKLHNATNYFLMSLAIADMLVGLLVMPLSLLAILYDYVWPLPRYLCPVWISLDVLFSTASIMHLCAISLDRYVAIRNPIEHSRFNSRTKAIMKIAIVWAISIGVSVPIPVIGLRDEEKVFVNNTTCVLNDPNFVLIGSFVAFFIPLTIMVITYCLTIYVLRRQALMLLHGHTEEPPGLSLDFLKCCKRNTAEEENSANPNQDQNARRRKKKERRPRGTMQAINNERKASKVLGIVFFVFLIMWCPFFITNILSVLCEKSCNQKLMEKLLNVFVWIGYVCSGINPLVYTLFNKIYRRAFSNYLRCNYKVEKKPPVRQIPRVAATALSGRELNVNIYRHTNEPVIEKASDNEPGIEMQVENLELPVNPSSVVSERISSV

[16] = biological target: T1, Melatonin receptor type 1A; experiment: Agonist activity at human melatonin receptor-1 transfected in CHO cell membranes after 1 hr by GTPgammaS binding assay relative to melatonin; type: functional; outline: as §1

T1 sequence (P48039 whole entry): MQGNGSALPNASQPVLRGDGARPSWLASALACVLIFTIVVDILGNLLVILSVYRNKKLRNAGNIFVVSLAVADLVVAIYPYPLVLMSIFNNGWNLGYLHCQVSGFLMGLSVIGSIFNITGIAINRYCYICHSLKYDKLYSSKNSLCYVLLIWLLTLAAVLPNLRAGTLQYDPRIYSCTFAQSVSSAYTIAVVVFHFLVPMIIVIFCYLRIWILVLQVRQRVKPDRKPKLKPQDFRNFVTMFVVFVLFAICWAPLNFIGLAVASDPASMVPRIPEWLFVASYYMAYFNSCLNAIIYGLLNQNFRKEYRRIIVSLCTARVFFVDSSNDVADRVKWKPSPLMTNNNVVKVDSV
Chain of 5-hydroxytryptamine receptor 2A (Homo sapiens) (P28223 whole entry): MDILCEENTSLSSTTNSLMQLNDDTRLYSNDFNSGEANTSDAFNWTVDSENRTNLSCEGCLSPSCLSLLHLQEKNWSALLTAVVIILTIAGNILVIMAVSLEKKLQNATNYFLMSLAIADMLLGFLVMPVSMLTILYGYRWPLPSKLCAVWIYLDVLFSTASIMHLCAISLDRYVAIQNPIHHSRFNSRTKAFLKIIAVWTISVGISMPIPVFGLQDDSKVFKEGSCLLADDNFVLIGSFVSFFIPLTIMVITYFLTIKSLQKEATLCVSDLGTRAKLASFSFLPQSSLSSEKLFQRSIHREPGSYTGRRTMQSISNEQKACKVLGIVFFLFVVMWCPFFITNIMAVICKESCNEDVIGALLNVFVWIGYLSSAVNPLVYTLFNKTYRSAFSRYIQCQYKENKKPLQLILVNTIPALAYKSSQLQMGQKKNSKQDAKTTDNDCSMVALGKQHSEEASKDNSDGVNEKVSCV
Chain of Sodium-dependent serotonin transporter (Homo sapiens) (P31645 whole entry, looked up): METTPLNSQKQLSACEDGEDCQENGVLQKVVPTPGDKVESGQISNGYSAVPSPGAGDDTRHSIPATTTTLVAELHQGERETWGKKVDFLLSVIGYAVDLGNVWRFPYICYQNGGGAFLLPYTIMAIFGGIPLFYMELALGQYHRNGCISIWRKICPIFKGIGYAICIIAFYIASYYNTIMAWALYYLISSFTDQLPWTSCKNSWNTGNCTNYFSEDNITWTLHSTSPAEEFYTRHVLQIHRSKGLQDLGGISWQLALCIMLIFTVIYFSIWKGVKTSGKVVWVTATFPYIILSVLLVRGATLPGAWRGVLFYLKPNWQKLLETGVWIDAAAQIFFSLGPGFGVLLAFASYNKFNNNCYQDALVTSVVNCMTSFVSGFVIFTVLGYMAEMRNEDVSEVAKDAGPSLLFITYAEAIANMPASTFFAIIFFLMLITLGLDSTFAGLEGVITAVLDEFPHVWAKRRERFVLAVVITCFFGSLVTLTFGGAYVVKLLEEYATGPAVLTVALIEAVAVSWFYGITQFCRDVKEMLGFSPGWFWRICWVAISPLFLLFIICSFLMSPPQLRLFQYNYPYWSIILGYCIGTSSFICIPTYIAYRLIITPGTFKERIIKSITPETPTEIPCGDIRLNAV
Chain of Cannabinoid receptor 2 (Homo sapiens) (P34972 whole entry): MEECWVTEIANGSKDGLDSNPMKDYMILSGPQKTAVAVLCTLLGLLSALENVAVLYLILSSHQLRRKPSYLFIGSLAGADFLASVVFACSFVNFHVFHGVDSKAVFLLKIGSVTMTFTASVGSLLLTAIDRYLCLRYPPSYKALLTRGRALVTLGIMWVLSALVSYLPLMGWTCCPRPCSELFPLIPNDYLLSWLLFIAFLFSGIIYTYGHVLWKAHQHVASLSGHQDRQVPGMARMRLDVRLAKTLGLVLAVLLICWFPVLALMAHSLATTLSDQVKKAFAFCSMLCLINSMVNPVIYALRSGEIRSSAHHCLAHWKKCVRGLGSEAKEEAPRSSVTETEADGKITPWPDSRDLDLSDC
Chain of 5-hydroxytryptamine receptor 2B (Homo sapiens) (P41595 whole entry): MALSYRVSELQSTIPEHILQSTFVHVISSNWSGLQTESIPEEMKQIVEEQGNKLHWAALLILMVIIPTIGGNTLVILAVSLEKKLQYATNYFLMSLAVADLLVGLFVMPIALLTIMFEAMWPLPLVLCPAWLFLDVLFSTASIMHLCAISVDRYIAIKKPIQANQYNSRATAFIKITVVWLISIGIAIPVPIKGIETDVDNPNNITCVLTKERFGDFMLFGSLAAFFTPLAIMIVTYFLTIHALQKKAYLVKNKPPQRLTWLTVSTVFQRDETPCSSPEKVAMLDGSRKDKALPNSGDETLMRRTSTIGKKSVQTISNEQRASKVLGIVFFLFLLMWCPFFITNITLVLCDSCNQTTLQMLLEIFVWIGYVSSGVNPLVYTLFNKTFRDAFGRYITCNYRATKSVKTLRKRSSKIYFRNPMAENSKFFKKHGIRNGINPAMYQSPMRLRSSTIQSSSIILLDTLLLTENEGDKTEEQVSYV

- pKi [1]: 6.15
- Activity [2]: inactive
- permeability [3]: permeable
- Emax [4]: 32%
- Activity [5]: inactive
- Activity [6]: inactive
- pEC50 [7]: 6.06
- pEC50 [8]: 6.02
- Activity [9]: inactive
- Emax [11]: 92%
- Activity [12]: inactive
- Activity [15]: inactive
- Emax [16]: 19%
SMILES: COc1ccc2[nH]cc(CCc3nnc(C)o3)c2c1
- Activity [10]: Dose-dependent effect
- Activity [13]: inactive
- Activity [14]: inactive
